IC50, Relative potency and Change data for two compounds are collected here from ChEMBL document CHEMBL1125911, “Synthesis and biological activity of new HMG-CoA reductase inhibitors. 3. Lactones of 6-phenoxy-3,5-dihydroxyhexanoic acids” (J Med Chem, 1991).

The structures appear in SMILES notation. Bounds are passed on as bounds.

Experiment [1] concerns Oryctolagus cuniculus. The experiment is described as follows: Tested in vivo for hypocholesterolemic activity by measuring its ability to decrease serum total cholesterol, after oral administration of 75 mg/kg body wt. per day in normolipidemic NZW rabbits; Not significantly active. The class given is functional, organism-based. Also on record: dose 75 mg/kg, route oral.

Experiment [2] concerns the target T1, 3-hydroxy-3-methylglutaryl-coenzyme A reductase (Rattus norvegicus) (UniProt P51639).
T1 sequence (whole entry): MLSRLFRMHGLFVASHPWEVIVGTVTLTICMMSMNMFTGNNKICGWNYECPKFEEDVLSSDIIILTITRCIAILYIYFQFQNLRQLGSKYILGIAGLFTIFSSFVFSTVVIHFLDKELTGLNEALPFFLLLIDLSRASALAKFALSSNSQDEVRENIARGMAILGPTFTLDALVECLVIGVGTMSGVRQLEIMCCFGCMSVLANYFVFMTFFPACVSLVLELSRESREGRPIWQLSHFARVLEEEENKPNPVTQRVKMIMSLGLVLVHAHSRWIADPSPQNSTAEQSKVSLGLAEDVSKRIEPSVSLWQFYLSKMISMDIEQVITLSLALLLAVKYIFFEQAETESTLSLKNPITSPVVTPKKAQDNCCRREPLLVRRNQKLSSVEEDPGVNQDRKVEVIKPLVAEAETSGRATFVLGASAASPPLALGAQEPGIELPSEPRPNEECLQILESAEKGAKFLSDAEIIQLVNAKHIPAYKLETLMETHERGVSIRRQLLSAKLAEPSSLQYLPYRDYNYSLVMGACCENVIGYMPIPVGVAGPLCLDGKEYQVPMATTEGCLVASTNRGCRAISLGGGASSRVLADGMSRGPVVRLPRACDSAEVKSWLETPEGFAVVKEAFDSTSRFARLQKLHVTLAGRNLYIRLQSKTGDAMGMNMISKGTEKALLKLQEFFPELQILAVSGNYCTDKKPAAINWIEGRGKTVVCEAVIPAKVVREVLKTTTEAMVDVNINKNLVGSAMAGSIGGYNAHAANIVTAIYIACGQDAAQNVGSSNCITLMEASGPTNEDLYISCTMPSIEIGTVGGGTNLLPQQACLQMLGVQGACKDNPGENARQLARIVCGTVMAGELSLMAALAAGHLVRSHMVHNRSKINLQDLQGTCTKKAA
Description: (§1) Inhibition of HMG-CoA reductase compared to mevinolin. The procedure, abridged:
(§2)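 Solubilized, partially purified rat liver HMG-CoA reductase. IC50 from four or five inhibitor concentrations. Relative potency compared IC50 with mevinolin (set to 100), corrected for molecular weight.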

In experiment [3] the target is T2, 3-hydroxy-3-methylglutaryl-coenzyme A reductase (Homo sapiens, UniProt P04035).
T2 sequence (P04035 whole entry): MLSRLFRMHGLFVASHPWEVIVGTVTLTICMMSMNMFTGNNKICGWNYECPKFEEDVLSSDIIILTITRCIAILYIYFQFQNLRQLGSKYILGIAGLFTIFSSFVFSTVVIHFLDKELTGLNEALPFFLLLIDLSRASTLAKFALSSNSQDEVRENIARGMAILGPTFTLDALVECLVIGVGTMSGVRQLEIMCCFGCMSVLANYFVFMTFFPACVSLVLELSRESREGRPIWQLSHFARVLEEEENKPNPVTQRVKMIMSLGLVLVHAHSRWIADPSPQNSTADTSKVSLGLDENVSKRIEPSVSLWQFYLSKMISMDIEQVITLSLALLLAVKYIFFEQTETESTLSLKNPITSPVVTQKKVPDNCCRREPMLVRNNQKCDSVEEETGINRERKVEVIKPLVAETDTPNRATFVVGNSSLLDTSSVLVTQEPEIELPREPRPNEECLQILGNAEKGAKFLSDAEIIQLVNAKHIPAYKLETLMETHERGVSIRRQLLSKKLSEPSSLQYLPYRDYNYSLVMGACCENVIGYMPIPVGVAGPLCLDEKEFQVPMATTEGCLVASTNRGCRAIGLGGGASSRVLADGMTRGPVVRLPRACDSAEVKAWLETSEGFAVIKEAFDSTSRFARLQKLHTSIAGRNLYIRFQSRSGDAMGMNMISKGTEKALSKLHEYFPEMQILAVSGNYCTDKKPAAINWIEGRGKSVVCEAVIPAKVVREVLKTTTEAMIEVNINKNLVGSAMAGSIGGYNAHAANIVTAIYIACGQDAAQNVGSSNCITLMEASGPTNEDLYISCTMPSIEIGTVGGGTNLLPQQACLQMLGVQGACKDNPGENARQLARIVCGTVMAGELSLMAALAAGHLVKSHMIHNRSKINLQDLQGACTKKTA
The experiment is described as follows: Inhibition of the incorporation of sodium [14C]acetate into cholesterol in HEP G2 cells. The class given is functional, cell-based, HepG2.

Experiment [4] concerns the target T3, 3-hydroxy-3-methylglutaryl-coenzyme A reductase (Rattus norvegicus, UniProt P51639).
T3 sequence (P51639 whole entry): T1 sequence (whole entry)
The experiment is described as follows: In vitro inhibition of HMG-CoA reductase in solubilized rat liver.

The target in experiment [5] is T4, 3-hydroxy-3-methylglutaryl-coenzyme A reductase (Homo sapiens) (UniProt P04035).
T4 sequence (whole entry): T2 sequence (P04035 whole entry)
The experiment is described as §1. The class given is functional. The procedure, abridged: as §2

The subject of experiment [6] is Oryctolagus cuniculus. The experiment is described as follows: Tested in vivo for hypocholesterolemic activity by measuring its ability to decrease serum total cholesterol, after oral administration of 75 mg/kg body wt. per day in normolipidemic NZW rabbits. The class given is functional. The procedure, abridged:
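NZW rabbits (n = 5 or 6) dosed orally daily for 10 days. Serum total cholesterol reported as % change versus control. For 20 mg/kg, that dose was given on days 11-20 after 10 mg/kg, with the value read on day 20. Error given as SEM.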

For `CC(C)c1cc(C(C)(C)C)cc(-c2ccc(F)cc2)c1OCC(O)C[C@@H](O)CC(=O)[O-].[Na+]` (some centres not stated), the IC50 result with Oryctolagus cuniculus [1] is “Not Active”; in experiment [3] it was over 500 nM; in experiment [4], 400 nM. The results for the Relative potency in experiment [2] and in experiment [5] were 2 and under 10, respectively.

Turning to `O=C([O-])C[C@H](O)CC(O)COc1c(Cl)cc(Cl)cc1C(c1ccc(F)cc1)c1ccc(F)cc1.[Na+]` (stereo in doubt; 11b), the Change with Oryctolagus cuniculus [6] was -25%. The compound also displayed a concentration for half-maximal inhibition (IC50) in experiment [4] of 50 nM.

By IC50 is commonly meant the point on the concentration scale where inhibition reaches its midpoint. Low values mean greater potency in that assay, high ones weaker potency in that assay.
